Activity calls are given as the source filed them. No cut-off for these calls is given here.
Molecular target: Transient receptor potential cation channel subfamily M member 8 (Mus musculus) (UniProt Q8R4D5)
Experiment: Agonist activity at mouse TRPM8 expressed in HEK293 cells assessed as increase in intracellular calcium level at 33 uM measured for 2.5 mins by Fluo-8-AM dye based fluorescence assay
Format: cell-based

Transient receptor potential cation channel subfamily M member 8 (Mus musculus), sequence (Q8R4D5 whole entry): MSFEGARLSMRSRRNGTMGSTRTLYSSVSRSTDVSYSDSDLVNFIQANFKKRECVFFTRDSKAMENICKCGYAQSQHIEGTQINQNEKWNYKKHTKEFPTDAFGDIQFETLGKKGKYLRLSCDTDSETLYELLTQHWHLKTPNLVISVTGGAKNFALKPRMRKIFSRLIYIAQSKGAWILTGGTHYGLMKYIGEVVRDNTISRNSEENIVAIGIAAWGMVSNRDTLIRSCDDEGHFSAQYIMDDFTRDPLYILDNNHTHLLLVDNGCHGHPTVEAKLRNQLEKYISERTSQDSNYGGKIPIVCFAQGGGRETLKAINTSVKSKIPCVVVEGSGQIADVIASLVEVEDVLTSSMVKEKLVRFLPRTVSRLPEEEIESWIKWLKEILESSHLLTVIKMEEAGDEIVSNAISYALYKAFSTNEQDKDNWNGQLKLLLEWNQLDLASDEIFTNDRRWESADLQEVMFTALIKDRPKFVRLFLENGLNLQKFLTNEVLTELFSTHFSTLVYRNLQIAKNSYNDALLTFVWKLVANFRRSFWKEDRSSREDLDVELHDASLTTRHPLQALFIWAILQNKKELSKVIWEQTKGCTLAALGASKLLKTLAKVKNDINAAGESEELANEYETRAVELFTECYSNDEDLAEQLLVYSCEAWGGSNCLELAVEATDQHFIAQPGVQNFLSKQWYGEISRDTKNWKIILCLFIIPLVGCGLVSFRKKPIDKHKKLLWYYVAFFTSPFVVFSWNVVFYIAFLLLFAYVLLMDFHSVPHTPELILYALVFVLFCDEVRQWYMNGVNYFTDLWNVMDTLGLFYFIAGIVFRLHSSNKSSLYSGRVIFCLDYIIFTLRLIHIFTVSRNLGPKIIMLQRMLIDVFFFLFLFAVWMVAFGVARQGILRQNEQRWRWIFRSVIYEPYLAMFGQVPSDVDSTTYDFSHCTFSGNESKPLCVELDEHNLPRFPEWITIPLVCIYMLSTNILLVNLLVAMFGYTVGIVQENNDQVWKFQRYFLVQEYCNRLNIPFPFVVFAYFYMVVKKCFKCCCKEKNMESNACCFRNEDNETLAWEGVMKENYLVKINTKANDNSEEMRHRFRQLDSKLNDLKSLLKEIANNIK

Activity | SMILES
inactive | Cc1nn2c(O)cc(C3CCN(C(=O)OCc4ccccc4)CC3)nc2c1-c1ccc(Cl)cc1
inactive | CCOC(=O)N1CCC(c2cc(O)n3nc(C)c(-c4ccc(C(F)(F)F)cc4)c3n2)CC1
inactive | Cc1nn2c(O)cc(C3CCN(C(=O)OCc4ccccc4)CC3)nc2c1-c1ccc(F)cc1

SMILES | Activity
CCOC(=O)N1CCC(c2cc(O)n3nc(C)c(-c4ccc(F)cc4)c3n2)CC1 | inactive

Molecular target: T1, Short transient receptor potential channel 6 (Mus musculus, UniProt Q61143)
T1 sequence (Q61143 whole entry): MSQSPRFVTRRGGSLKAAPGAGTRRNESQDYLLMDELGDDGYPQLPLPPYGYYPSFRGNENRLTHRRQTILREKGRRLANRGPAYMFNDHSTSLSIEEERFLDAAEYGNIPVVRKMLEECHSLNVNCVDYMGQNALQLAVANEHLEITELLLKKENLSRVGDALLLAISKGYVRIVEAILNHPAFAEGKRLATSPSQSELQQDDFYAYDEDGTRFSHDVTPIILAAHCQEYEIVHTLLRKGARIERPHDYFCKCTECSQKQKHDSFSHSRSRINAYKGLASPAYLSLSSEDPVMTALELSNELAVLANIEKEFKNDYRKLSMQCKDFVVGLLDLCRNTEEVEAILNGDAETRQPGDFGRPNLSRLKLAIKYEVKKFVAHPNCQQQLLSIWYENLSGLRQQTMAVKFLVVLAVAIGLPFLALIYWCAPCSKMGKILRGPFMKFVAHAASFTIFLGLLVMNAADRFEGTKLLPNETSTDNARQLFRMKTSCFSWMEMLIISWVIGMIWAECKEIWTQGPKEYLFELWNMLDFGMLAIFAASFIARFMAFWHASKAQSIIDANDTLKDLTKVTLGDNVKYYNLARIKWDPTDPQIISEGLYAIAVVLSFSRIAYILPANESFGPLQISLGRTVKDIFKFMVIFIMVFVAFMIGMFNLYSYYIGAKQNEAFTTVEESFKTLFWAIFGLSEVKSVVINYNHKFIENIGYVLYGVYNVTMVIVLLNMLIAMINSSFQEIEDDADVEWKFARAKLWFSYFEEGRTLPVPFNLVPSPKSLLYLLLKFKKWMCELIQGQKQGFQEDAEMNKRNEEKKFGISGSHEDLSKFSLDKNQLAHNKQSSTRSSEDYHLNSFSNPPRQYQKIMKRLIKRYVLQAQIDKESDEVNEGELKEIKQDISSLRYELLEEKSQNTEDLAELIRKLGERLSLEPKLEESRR
Experiment: Agonist activity at mouse TRPC6 expressed in HEK293 cells co-expressing Gq11-PLCbeta fused M5 receptor assessed as peak current changes at +80 mV by whole cell patch-clamp method
Format: cell-based
Summary of the method: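 Whole-cell patch clamp of TRPC6/M5 HEK293 cells. Pipette solution: 110 CsCl, 10 BAPTA, 4.77 CaCl2 (400 nM free Ca2+), pH 7.2. Bath at 0.1 mM Ca2+, pH 7.4. Ramps from +100 to −100 mV (100 ms) every 1 s from a 0 mV holding potential. Concentrations of 0.1–100 μM applied consecutively by perfusion. EC50 from currents at +80 mV.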

EC50 | SMILES
2050 nM | Cc1nn2c(O)cc(C3CCN(C(=O)OCc4ccccc4)CC3)nc2c1-c1ccc(Cl)cc1
890 nM | CCOC(=O)N1CCC(c2cc(O)n3nc(C)c(-c4ccc(C(F)(F)F)cc4)c3n2)CC1
3240 nM | Cc1nn2c(O)cc(C3CCN(C(=O)OCc4ccccc4)CC3)nc2c1-c1ccc(F)cc1

SMILES | EC50
CCOC(=O)N1CCC(c2cc(O)n3nc(C)c(-c4ccc(F)cc4)c3n2)CC1 | 2500 to 6280 nM

Molecular target: T2, Short transient receptor potential channel 4 (Mus musculus) (UniProt Q9QUQ5)
T2 sequence (whole entry): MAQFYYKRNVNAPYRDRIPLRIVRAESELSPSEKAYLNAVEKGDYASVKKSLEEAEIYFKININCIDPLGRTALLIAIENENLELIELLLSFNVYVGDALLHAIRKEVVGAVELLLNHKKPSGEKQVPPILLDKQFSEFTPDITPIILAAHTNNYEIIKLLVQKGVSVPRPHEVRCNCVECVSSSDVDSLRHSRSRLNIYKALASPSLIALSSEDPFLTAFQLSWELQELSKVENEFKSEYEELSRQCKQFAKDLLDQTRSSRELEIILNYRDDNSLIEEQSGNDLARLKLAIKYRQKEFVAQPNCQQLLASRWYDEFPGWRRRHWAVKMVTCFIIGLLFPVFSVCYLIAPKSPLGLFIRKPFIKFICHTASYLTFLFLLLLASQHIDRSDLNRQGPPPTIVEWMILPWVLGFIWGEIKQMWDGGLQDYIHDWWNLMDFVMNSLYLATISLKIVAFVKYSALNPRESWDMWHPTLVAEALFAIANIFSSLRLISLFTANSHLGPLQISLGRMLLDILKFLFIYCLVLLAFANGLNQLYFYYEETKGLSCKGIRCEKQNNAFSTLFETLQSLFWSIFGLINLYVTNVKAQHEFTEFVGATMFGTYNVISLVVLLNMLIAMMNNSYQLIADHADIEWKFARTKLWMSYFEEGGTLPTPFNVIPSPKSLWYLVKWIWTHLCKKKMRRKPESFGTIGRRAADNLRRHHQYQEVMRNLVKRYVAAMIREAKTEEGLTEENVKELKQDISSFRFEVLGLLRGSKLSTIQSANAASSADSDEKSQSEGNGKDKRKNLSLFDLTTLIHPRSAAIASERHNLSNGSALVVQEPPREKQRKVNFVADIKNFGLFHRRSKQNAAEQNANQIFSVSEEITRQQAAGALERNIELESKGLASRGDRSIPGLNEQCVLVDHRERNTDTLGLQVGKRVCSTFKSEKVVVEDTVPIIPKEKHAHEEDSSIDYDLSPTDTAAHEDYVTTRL
Experiment: Agonist activity at mouse TRPC4beta expressed in HEK293 cells co-expressing MOR assessed as induction of membrane depolarization at 33 uM measured for 2.5 mins by FLIPR membrane potential dye-based fluorescence assay
Format: cell-based

Activity | SMILES
inactive | Cc1nn2c(O)cc(C3CCN(C(=O)OCc4ccccc4)CC3)nc2c1-c1ccc(Cl)cc1
inactive | CCOC(=O)N1CCC(c2cc(O)n3nc(C)c(-c4ccc(C(F)(F)F)cc4)c3n2)CC1
inactive | Cc1nn2c(O)cc(C3CCN(C(=O)OCc4ccccc4)CC3)nc2c1-c1ccc(F)cc1

SMILES | Activity
CCOC(=O)N1CCC(c2cc(O)n3nc(C)c(-c4ccc(F)cc4)c3n2)CC1 | inactive

Reference: ChEMBL document CHEMBL4014306, “Pyrazolopyrimidines as Potent Stimulators for Transient Receptor Potential Canonical 3/6/7 Channels” (J Med Chem, 2017)
